Here are results for 1 compound from ChEMBL document CHEMBL4261575, “Structure-guided approach identifies a novel class of HIV-1 ribonuclease H inhibitors: binding mode insights through magnesium complexation and site-directed mutagenesis studies” (Medchemcomm, 2018).

As a reminder, the IC50 is the midpoint of a concentration-inhibition curve.

Active and inactive are the calls of the source. The rule behind the calls is not given here.

Assay [1] concerns the target Human immunodeficiency virus type 1 reverse transcriptase (Human immunodeficiency virus 1, UniProt Q72547). Briefly: Inhibition of HIV1 reverse transcriptase RNase H activity using 18-nucleotide 3'-fluorescein-labeled RNA/5'-[…]-labeled DNA hybrid as substrate after 1 hr by fluorescence assay. The method in brief:
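Polymerase-independent RNase H assay with 20 ng wild-type RT in 50 mM Tris-HCl pH 7.8, 6 mM MgCl2, 1 mM DTT and 80 mM KCl. Substrate was 0.25 μM RNA/DNA hybrid with a fluorescein-labelled RNA and a dabcyl-labelled DNA. Inhibitor was diluted in water over increasing concentrations. Incubation 1 h at 37 °C, stopped with EDTA, read at 490/528 nm. IC50 was averaged over three independent experiments.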

A short description of assay [2]: Binding affinity to Mg2+ at 3 x 10^-5 M to 8 x 10^-5 M by UV-Vis spectrophotometric method. The essentials:
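UV-vis spectrophotometric titration of the compound in absolute ethanol with MgCl2, read in a quartz cuvette with a 1 cm path. MgCl2 was diluted in absolute ethanol to 13 stock solutions spanning 4 10–5 to 0.2 M (stock concentrations). Spectra were recorded across increasing Mg2+ levels, and isosbestic points were used to judge complexation equilibria. Each experiment was done in triplicate.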

Assay [3] is described as follows: (§1) Binding affinity to Mg2+ assessed as hyperchromic effect at 3 x 10^-5 M to 8 x 10^-5 M by UV-Vis spectrophotometric method. The method in brief:
(§2)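 UV-vis titration with MgCl2 in a 1 cm quartz cuvette. MgCl2 was diluted in absolute ethanol to 13 stock solutions spanning 4 10–5 to 0.2 M. Spectra were followed for absorbance changes and isosbestic points. Each experiment was done in triplicate.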

Assay [4] is described as follows: as §1. The method in brief: as §2
This is another data set of the same source.

For assay [5], the target named is Human immunodeficiency virus type 1 reverse transcriptase (Human immunodeficiency virus 1, UniProt Q72547, A502F). Briefly: Inhibition of HIV1 group M subtype B reverse transcriptase p66 A502F mutant RNase H activity using 18-nucleotide 3'-fluorescein-labeled RNA/5'-[…]-labeled DNA hybrid as substrate after 1 hr by fluorescence assay. Further details: species or system HIV-1 group M. The method in brief:
(§3)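 Mutations were introduced into the p66 subunit of subtype B RT. Enzyme amounts were set within the linear range: R448A 37.5 ng, N474A 62.5 ng, A502F 100 ng, R557A 75 ng. Buffer was 50 mM Tris-HCl pH 7.8, 6 mM MgCl2, 1 mM DTT, 80 mM KCl, with 0.25 μM fluorescein/dabcyl hybrid and water-diluted inhibitor. Incubation 1 h at 37 °C, EDTA stop, read at 490/528 nm.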

For assay [6], the target named is Human immunodeficiency virus type 1 reverse transcriptase (Human immunodeficiency virus 1, UniProt Q72547, R557A). Briefly: Inhibition of HIV1 group M subtype B reverse transcriptase p66 R557A mutant RNase H activity using 18-nucleotide 3'-fluorescein-labeled RNA/5'-[…]-labeled DNA hybrid as substrate after 1 hr by fluorescence assay. Further details: species or system HIV-1 group M. The essentials:
as §3

In assay [7] the target is Human immunodeficiency virus type 1 reverse transcriptase (Human immunodeficiency virus 1, UniProt Q72547, R448A). Briefly: Inhibition of HIV1 group M subtype B reverse transcriptase p66 R448A mutant RNase H activity using 18-nucleotide 3'-fluorescein-labeled RNA/5'-[…]-labeled DNA hybrid as substrate after 1 hr by fluorescence assay. Further details: species or system HIV-1 group M. The method in brief:
as §3

Assay [8] has as its target Human immunodeficiency virus type 1 reverse transcriptase (Human immunodeficiency virus 1, UniProt Q72547, N474A). Briefly: Inhibition of HIV1 group M subtype B reverse transcriptase p66 N474A mutant RNase H activity using 18-nucleotide 3'-fluorescein-labeled RNA/5'-[…]-labeled DNA hybrid as substrate after 1 hr by fluorescence assay. Further details: species or system HIV-1 group M. The method in brief: as §3

Assay [9] in a line: Selectivity ratio of IC50 for HIV1 group M subtype B reverse transcriptase p66 A502F mutant RNase H activity to IC50 for HIV1 reverse transcriptase RNase H activity.
A short description of assay [10]: Selectivity ratio of IC50 for HIV1 group M subtype B reverse transcriptase p66 R557A mutant RNase H activity to IC50 for HIV1 reverse transcriptase RNase H activity.
Assay [11] can be described thus: Selectivity ratio of IC50 for HIV1 group M subtype B reverse transcriptase p66 R448A mutant RNase H activity to IC50 for HIV1 reverse transcriptase RNase H activity.
The nature of assay [12]: Selectivity ratio of IC50 for HIV1 group M subtype B reverse transcriptase p66 N474A mutant RNase H activity to IC50 for HIV1 reverse transcriptase RNase H activity.
For assay [13], the system named is Human immunodeficiency virus 1. Nature of the assay: Antiviral activity against HIV1 assessed as inhibition of viral replication at 40 uM by cell-based assay. The format is functional, organism-based.

Turning to `CCOc1cc(/C=C2\SC(=S)N(c3ccccc3)C2=O)cc([N+](=O)[O-])c1O`, the IC50 is 12.8 µM in assay [1]; 26.3 µM in assay [5]; 18.6 µM in assay [6]; 11.3 µM in [7]; 146 µM in assay [8]. Besides, the outcome in [2], in assay [3] and in assay [4] was Active. In addition, the Ratio IC50 is 2.1 in [9], 1.5 in assay [10], 0.9 in [11] and 11.4 in assay [12]. In addition, the inhibition entry in [13] was “inactive”.
